# Compound activity as filed in PubChem.
# In the library only some 2.3% were active in any assay of this set; here they are far more common.
# PfHsp90 set2 – reduces growth (ATP signal) of yeast expressing P. falciparum Hsp90. AID 504621. S. cerevisiae expressing PfHsp90, BacTiter-Glo ATP, 48 h; yeast lacking PDR1 and PDR3 efflux regulators. hit rate 0.32% among 310,000. inhibition, % at 9.4 µM;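 active = every replicate shows inhibition above about 80%, whatever the replicate mean, limit read from the data; inconclusive = mean inhibition reaches the set limit but some replicate falls short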;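 note: 0% = DMSO neutral controls and 100% = 20 µM radicicol positive controls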
# Rtt109 Vps75 – C. albicans Rtt109 histone acetyltransferase inhibition. Q5AAJ8. purified Rtt109/Vps75, ThioGlo CoA-SH fluorescence, 4 h. inhibition, % at 34.9 µM. hit rate 0.16% among 330,000. AID 540336;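 active = inhibition of at least 50% in every replicate; inconclusive = best replicate reaches 50% inhibition but some replicates fall short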
# Target sequence (Q5AAJ8 whole entry, looked up): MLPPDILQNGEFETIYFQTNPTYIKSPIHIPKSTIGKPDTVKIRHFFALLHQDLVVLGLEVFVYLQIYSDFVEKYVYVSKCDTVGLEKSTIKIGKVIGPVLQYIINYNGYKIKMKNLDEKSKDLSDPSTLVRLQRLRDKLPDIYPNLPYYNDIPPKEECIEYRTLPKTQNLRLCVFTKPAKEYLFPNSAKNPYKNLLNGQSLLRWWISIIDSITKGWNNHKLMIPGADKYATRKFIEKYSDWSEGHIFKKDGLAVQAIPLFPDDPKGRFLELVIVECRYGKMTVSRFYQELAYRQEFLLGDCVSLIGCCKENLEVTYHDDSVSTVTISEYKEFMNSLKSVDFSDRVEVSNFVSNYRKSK
# PAX8 reporter – PAX8 transcriptional activity inhibition | inhibition, % at 12.6 µM | RMG-I TPO-luciferase reporter, SteadyGlo, 24 h | hit rate 1.2% among 360,000;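 active = mean replicate inhibition at least 60% with every replicate also reaching 60%; inconclusive = only one of the two criteria is met; inactive = mean below 60% and not all replicates reaching 60%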;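 note: luciferase light reporting Pax8 driven TPO promoter activity; plate controls were median of neutral control wells for no effect and mitoxantrone controls for full effect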
# Arr AP2 block – inhibitors of human beta-arrestin and AP2 interaction; FITC-arrestin peptide / GST-AP2 beads, flow cytometry; AP2 beta2 appendage carries R879A mutation; inhibition, % at 10 µM; hit rate 0.31% among 340,000;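 active = inhibition above a set limit, near 3 SD of compounds lacking own fluorescence, cut at about 54% in these data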;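 note: plate controls were DMSO wells for no effect and 5 µM unlabelled arrestin peptide for full effect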
#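 System: GST-tagged AP2 beta2-adaptin appendage (R879A) on 4 µm glutathione beads / Reagent: FITC-arrestin peptide, 50 nM / Detection: HyperCyt-sampled flow cytometry, FL1 channel, ex 488/em 535 nm / Timing: 12 min plus 1 h, RT / Buffer or medium: PBS plus Tween 20 (0.05%) and BSA (0.1%)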
# HIV Env fusion – HIV envelope-mediated fusion inhibition; HeLa-JRFL Env/CEM21 cell fusion, luciferase; inhibition, % at 12.3 µM; hit rate 1.1% among 360,000; AID 651610;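 active = mean replicate inhibition score of at least 50 and every replicate individually at or above 50; inconclusive = only one of the two criteria met; inactive = mean below 50 and not all replicates reaching 50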;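 note: 0% = plate neutral controls and 100% = maraviroc near 300 nM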
# Glyco luc inh – blocks N-linked glycosylation in D54 reporter cells; reporter increase, % at 12.5 µM; hit rate 0.23% among 360,000; D54 ERlucT glycosylation luciferase reporter, 24 h; percent of 100 nM tunicamycin response;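 active = mean luciferase reporter signal, scaled so untreated is 0 and the glycosylation-blocking control 100, at or above a set limit in every replicate; inconclusive = mean reaches the limit but not every replicate does; inactive = mean below the limit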;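 note: luciferase carries N-glycosylation sites so blocking glycosylation raises the light; 0% = median of neutral control wells and 100% = median of 100 nM tunicamycin wells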
# Starred values were filed as active, the others as inactive; ? = inconclusive; . = not tested or not shown; ! = not active in a repeat; [ ] = another dose, or the depositor's remark.
SMILES,PfHsp90 set2,Rtt109 Vps75,PAX8 reporter,Arr AP2 block,HIV Env fusion,Glyco luc inh
CCC(=O)NC(C)c1cc(Cl)c2cccnc2c1O (centres undefined),-14,-1,-4,2,-36,-3
C[C@H](CO)N1C[C@H](C)[C@H](CN(C)S(=O)(=O)c2cccc(F)c2)OCc2ccccc2-c2c(n(C)c3ccccc23)C1=O,.,.,104*,.,98*!,-2
CCCCC1Cc2[nH]c(=S)[nH]c(=O)c2C(c2ccc(F)cc2)O1 (centres undefined),.,.,95*,.,-4,4
O=C(C[C@H]1CC[C@@H](NC(=O)Nc2ccccc2F)[C@H](CO)O1)NCc1ccccc1,.,.,-2,.,-9[16.7 µM],.
C[C@@H]1CN([C@H](C)CO)C(=O)Cc2cc(N(C)C)ccc2O[C@@H]1CN(C)Cc1ccc(C(=O)Nc2ccccc2N)cc1,.,.,62*,.,-121[16.7 µM],.
O=C(C[C@H]1C[C@H]2c3cc(NC(=O)Nc4ccccc4F)ccc3O[C@H]2[C@@H](CO)O1)NCc1ccc2c(c1)OCO2,.,.,1,.,-12[16.7 µM],.
CC(C)CC#Cc1cnc2c(c1)C(=O)N([C@@H](C)CO)C[C@H](C)[C@@H](CN(C)C(=O)c1cccnc1)O2,.,.,.,.,-2[16.7 µM],.
C[C@H](CO)N1C[C@H](C)[C@@H](CN(C)Cc2ccc(C(=O)O)cc2)Oc2ccc(NC(=O)Nc3ccc(F)cc3)cc2CC1=O,.,.,-1,.,2[16.7 µM],.
CCCC#Cc1ccc2c(c1)O[C@H](CN(C)Cc1cccnc1)[C@@H](C)CN([C@@H](C)CO)S2(=O)=O,.,.,40,.,4[16.7 µM],.
O=C(C(=Cc1ccccc1)CN1CCCCC1)c1ccccc1,-21,8,104*,9,-74,-20
C[C@@H]1CN([C@H](C)CO)C(=O)c2cc(NC(=O)NC3CCCCC3)ccc2O[C@@H](C)CCCCO[C@@H]1CN(C)Cc1ccc(Cl)c(Cl)c1,.,.,71*,.,13[16.7 µM],.
COc1ccc(-c2ccc(CCC(=O)O)o2)cc1,15,58*,-53,40,-10,2
CCCN(CCC)c1nc(-c2ccccn2)nc2ccccc12,-4,-4,60,22,71*,12
CO[C@H]1CN(C)C(=O)c2ccc(NC(=O)C3CCC3)cc2OC[C@H](C)N(C(=O)NC(C)C)C[C@H]1C,.,.,.,.,0[16.7 µM],.
CN(C)c1cc[n+](CC(=O)Nc2ccc(Oc3ccccc3)cc2)cc1,-1,0,89*,-24,28,14
COC(=O)c1ccccc1NC(=O)N1c2ccccc2CC1C (centres undefined),.,3,-20,5,-72,0
CN(C)S(=O)(=O)c1cc(NC(=O)CSc2nn(-c3ccc(Cl)cc3)c(=S)s2)ccc1Cl,-11,6,25,-27,133*,-8
Oc1c(C(Nc2cccc(C(F)(F)F)c2)c2ccncc2)ccc2cccnc12 (centres undefined),104*,-3,48,26,14,-12
O=C1/C(=C/c2cccc([N+](=O)[O-])c2)CSc2ccc(Cl)cc21,11,14,-13,-18,61*,-1
CO[C@@H]1CN(C)C(=O)c2cc(NC(=O)Nc3ccccc3)ccc2OC[C@H](C)N(C(=O)CC2CC2)C[C@H]1C,.,.,5,.,6[16.7 µM],.
Oc1ccccc1-c1cc(C(F)(F)C(F)F)nc(-c2ccccc2)n1,19,-8,.,12,-37,-3
Cc1nnc(NC(=O)c2nc(S(=O)(=O)Cc3ccccc3)ncc2Cl)s1,21,-8,6,-8,-139,4
C/C(=N\NC(=O)c1ccc(Cl)c(Cl)c1)c1ccccn1,-28,-1,63*,-2,-159,-8
C[C@@H]1CCCCO[C@H](CN(C)Cc2ccncc2)[C@H](C)CN([C@H](C)CO)C(=O)c2cc(NC(=O)Nc3ccc(C(F)(F)F)cc3)ccc2O1,.,.,95*,.,20[16.7 µM],.
Cc1c(C(=O)N(Cc2ccccc2)Cc2cccs2)cnn1-c1ccc(Cl)cc1,105*,4,14,1,12,-3
SMILES,PfHsp90 set2,Rtt109 Vps75,PAX8 reporter,Arr AP2 block,HIV Env fusion,Glyco luc inh
CCCCCNC(=O)C(c1ccncc1)n1c(=O)c(-c2cc3ccccc3[nH]2)nc2ccccc21 (centres undefined),.,.,-62,.,75*,.
COc1ccc(NC(=O)O/N=C/c2c(C)nn(C(C)(C)C)c2C)cc1,13,-13,-128,-16,-39,-9
N#C[C@@H]1[C@H](c2ccc(-c3ccccc3F)cc2)[C@@H](CO)N1C(=O)c1ccccn1,.,.,18,.,57*[16.7 µM],.
Cc1cnc(CNC(=O)c2ccc3oc(C(C)C)nc3c2)[nH]1,-4,7,-15,-3,7,1
CO[C@H]1CN(C)C(=O)c2ccc(NC(=O)C3CCOCC3)cc2OC[C@@H](C)NC[C@@H]1C,.,.,.,.,-1[16.7 µM],.
CC(C)NC(=O)Nc1ccc2c(c1)C(=O)N(C)[C@@H]1CC[C@H](CC(=O)NCC3CCCCC3)O[C@H]1CO2,.,.,9,.,3[16.7 µM],.
O=c1oc(-c2ccccc2)cc(Cl)c1Cl,117*,9,4,-3,-137,-8
C[C@H](CO)N1C[C@H](C)[C@H](CN(C)S(=O)(=O)c2ccc(Cl)cc2)Oc2ccc(NS(=O)(=O)c3ccccc3)cc2CC1=O,.,.,-25,.,55*[16.7 µM],.
C[C@@H]1CN([C@@H](C)CO)C(=O)c2cc(-c3ccccc3F)cnc2O[C@@H]1CN(C)C(=O)C1CCOCC1,.,.,-4,.,-1[16.7 µM],.
C[C@@H]1CN([C@H](C)CO)C(=O)c2cc(/C=C/c3ccccc3)cnc2O[C@@H]1CN(C)C(=O)C1CC1,.,.,74*,.,.,.
O=C1c2ccccc2C(=O)c2c1cccc2-n1nnc2ccccc21,-18,-1,-2,3,14,0
O=C(NNC(=S)NC1CCCCC1)c1sc2ccccc2c1Cl,-34,12,-25,37,6,2
OCC1OC(n2ccc3c(NO)ncnc32)C(O)C1O (centres undefined),-5,3,.,-8,91*,-17
O=C(NCCCSc1ccccc1)c1cc(Br)ccc1O,94*,9,6,-6,11,.
OCc1ccccc1OCc1ccccc1,.,.,-19,.,-112,.
COc1ccc(CNC(=O)C[C@H]2CC[C@@H]3[C@@H](COc4ccc(NC(=O)C(C)C)cc4C(=O)N3C)O2)cc1,.,.,7,.,-10[16.7 µM],.
CO[C@@H]1CN(C)C(=O)c2cc(NC(C)=O)ccc2OC[C@H](C)N(Cc2cccnc2)C[C@@H]1C,.,.,7,.,10[16.7 µM],.
